Reference: publication PMC8026699 (Cancer research, 2021)

Molecular target: T1, recombinant human ACSS3 (Homo sapiens, UniProt Q9H6R3)
T1 sequence (Q9H6R3 30-686): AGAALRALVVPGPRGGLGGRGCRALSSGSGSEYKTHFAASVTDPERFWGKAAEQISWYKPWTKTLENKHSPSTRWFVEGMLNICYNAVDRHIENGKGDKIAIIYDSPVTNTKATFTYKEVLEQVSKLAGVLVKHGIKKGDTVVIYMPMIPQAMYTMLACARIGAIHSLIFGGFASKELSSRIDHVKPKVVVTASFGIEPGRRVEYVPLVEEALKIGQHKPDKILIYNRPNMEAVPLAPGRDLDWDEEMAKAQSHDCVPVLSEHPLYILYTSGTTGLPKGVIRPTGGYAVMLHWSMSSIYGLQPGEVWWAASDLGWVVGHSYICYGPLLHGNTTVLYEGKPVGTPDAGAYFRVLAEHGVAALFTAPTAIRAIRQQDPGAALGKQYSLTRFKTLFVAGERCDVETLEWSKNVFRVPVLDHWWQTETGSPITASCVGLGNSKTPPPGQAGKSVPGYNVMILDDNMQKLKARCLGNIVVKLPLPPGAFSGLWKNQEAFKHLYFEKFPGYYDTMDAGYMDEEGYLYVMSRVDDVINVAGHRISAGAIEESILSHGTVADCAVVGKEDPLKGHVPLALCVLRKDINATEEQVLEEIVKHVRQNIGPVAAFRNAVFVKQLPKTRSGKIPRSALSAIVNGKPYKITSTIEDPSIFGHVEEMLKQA
Test: TranScreener AMP biochemical assay of ACSS3 activity
Details: regardless of the substrate (acetate or propionate)
Procedure, shortened: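 Test compound was serially diluted in DMSO and added to ACSS1 (2 nM) or ACSS3 (25 nM). Acetate reaction: HEPES pH 7.4 buffer with 140 mM NaCl; final 5 mM acetate, 50 μM ATP, 5 μM CoA. Propionate reaction: HEPES/KCl/CHAPS buffer; final 5 mM propionate, 10 μM ATP, 100 μM CoA. Incubation 120 min, then AMP detected by terbium-antibody/tracer TR-FRET after 30 min. Percent inhibition was set against no-enzyme and DMSO controls.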

For `CCn1c(C(O)(c2ccccc2)c2ccccc2)nc2ccc(C(=O)NC[C@@H](C)O)cc21` [VY-3-135, (R)-1-ethyl-2-(hydroxydiphenylmethyl)-N-(2-hydroxypropyl)-1H-benzo[d]imidazole-6-carboxamide], the “inhibitory activity towards ACSS3” value was “neither VY-3-249 nor VY-3-135 displayed any inhibitory activity”.
